Converted amounts (≈) assume the structure as drawn.
Experiments:
NCI-H446 [1] = assay: Cytotoxicity against human NCI-H446 cells at 100 ug/ml after 72 hrs by MTT assay; type: functional; conditions: NCI-H446, 72 h, read-out: GI
In short: (§1)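 Test samples (>95% pure) were dissolved in DMSO and diluted with PBS to a 1000 µg mL-1 solution. This was serially diluted in PBS to 100–3.125 µg mL-1 solutions. Human cells were seeded at (4-6) × 10^4 cells/mL, and 10 µL/well of sample was added 24 h after seeding. Plates were incubated 72 h at 37 °C in humidified 5% CO2. Viability was read by MTT at 570 nm. Doxorubicin served as positive control.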

[2] = Cytotoxicity against human PC3M cells after 72 hrs by MTT assay; type: functional, cell-based; conditions: PC-3M; in short: as §1
HCT-116 [3] = assay: Cytotoxicity against human HCT116 cells at 100 ug/ml after 72 hrs by MTT assay; type: functional; conditions: HCT-116, 72 h, read-out: GI; in short: as §1
HL-60 [4] = assay: Cytotoxicity against human HL60 cells after 72 hrs by MTT assay; type: functional, cell-based; conditions: HL-60, 72 h; in short: as §1
[5] = Cytotoxicity against human PC3M cells at 100 ug/ml after 72 hrs by MTT assay; type: functional; conditions: PC-3M, read-out: GI; in short: as §1
HCT-116 [6] = assay: Cytotoxicity against human HCT116 cells after 72 hrs by MTT assay; type: functional, cell-based; conditions: HCT-116, 72 h; in short: as §1
HL-60 [7] = assay: Cytotoxicity against human HL60 cells at 100 ug/ml after 72 hrs by MTT assay; type: functional; conditions: HL-60, 72 h, read-out: GI; in short: as §1
NCI-H446 [8] = assay: Cytotoxicity against human NCI-H446 cells after 72 hrs by MTT assay; type: functional, cell-based; conditions: NCI-H446, 72 h; in short: as §1

| SMILES | inhibition of growth at 100 µg/mL (NCI-H446 [1]) | IC50 [2] | inhibition of growth at 100 µg/mL (HCT-116 [3]) | IC50 (HL-60 [4]) | inhibition of growth at 100 µg/mL [5] | IC50 (HCT-116 [6]) | inhibition of growth at 100 µg/mL (HL-60 [7]) | IC50 (NCI-H446 [8]) |
| --- | --- | --- | --- | --- | --- | --- | --- | --- |
| COc1cc2sc(=S)n(C)c(=O)c2cc1O [BRETSCHNEIDERAZINE A] | 53.9% | > 100 µg/mL | 0% | > 100 µg/mL | 29.4% | > 100 µg/mL | 9.91% | 79.2 µg/mL (≈ 310 µM) |
| COc1ccc2c(=O)n(C)c(=S)sc2c1OC [BRETSCHNEIDERAZINE B] | 41.3% | > 100 µg/mL | 0% | > 100 µg/mL | 0% | > 100 µg/mL | 8.04% | 60.2 µg/mL (≈ 224 µM) |
| COc1cc(C=O)ccc1O[C@@H]1O[C@H](CO[C@@H]2OC[C@](O)(CO)[C@H]2O)[C@@H](O)[C@H](O)[C@H]1O [BRETSCHNEIDEROSIDE A] | 29.7% | > 100 µg/mL | 0% | > 100 µg/mL | 0% | > 100 µg/mL | 0.14% | > 100 µg/mL |
| O=Cc1ccc(O[C@@H]2O[C@H](CO[C@@H]3OC[C@](O)(CO)[C@H]3O)[C@@H](O)[C@H](O)[C@H]2O)c(O)c1 [BRETSCHNEIDEROSIDE B] | 38.4% | > 100 µg/mL | 0% | > 100 µg/mL | 0% | > 100 µg/mL | 7.25% | > 100 µg/mL |
| COc1cc(CO[C@@H]2O[C@H](CO[C@@H]3OC[C@](O)(CO)[C@H]3O)[C@@H](O)[C@H](O)[C@H]2O)ccc1O [BRETSCHNEIDEROSIDE C] | 40.7% | > 100 µg/mL | 9.3% | > 100 µg/mL | 6.35% | > 100 µg/mL | 5.68% | > 100 µg/mL |
| COc1cccc2c1C(=O)c1c(O)c3c(c(O)c1C2=O)C[C@@](O)(C(=O)CO)C[C@@H]3O[C@H]1C[C@H](N)[C@H](O)[C@H](C)O1 [DOXORUBICIN] | 91.2% | < 0.001 µg/mL | 93.1% | 0.457 µg/mL (≈ 0.841 µM) | 96.4% | 0.286 µg/mL (≈ 0.526 µM) | 94.7% | 0.0248 µg/mL (≈ 0.0456 µM) |
